# Data as given in ChEMBL document CHEMBL3525963, “Tissue distribution and elimination of [14C]apixaban in rats” (Drug Metab Dispos, 2011).
# Experiments:
# Format in all cases: ADME, organism-based
# Parameters in all cases: dose 5 mg/kg, dosed compound name [14C]-apixaban, route oral
# Conditions in all cases: in vivo
# Rattus norvegicus [1] = experiment: Biodistribution in fetal kidney of pregnant Sprague-Dawley rat at 5 mg/kg, po administered as single dose measured after 24 hrs
# Procedure, shortened: (§1)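 Quantitative whole-body autoradiography was run after a single 5 mg/kg (100 μCi/kg) oral gavage to fasted female or pregnant SD rats, one rat per time point. Carcasses were frozen in hexane/dry ice, and 40 µm sagittal sections were dried at −20°C for at least 48 h. Sections were exposed to a phosphor plate alongside [14C]glucose standards (0.001–6.5 µCi/g). Results are µg eq/g, with LLOQ 0.037 µg eq/g.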
# Rattus norvegicus [2] = experiment: Biodistribution in female Sprague-Dawley rat pituitary gland at 5 mg/kg, po administered as single dose measured after 72 hrs; procedure, shortened: as §1
# Rattus norvegicus [3] = experiment: Biodistribution in female Sprague-Dawley rat bone marrow at 5 mg/kg, po administered as single dose measured after 24 hrs; procedure, shortened: as §1
# Rattus norvegicus [4] = experiment: Biodistribution in pregnant Sprague-Dawley rat placenta at 5 mg/kg, po administered as single dose measured after 8 hrs
# Thymus [5] = experiment: Biodistribution in pregnant Sprague-Dawley rat thymus at 5 mg/kg, po administered as single dose measured after 24 hrs
# Procedure, shortened: (§2)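 Pregnant SD rats (270-319 g) were fasted overnight and given one oral gavage of 5 mg/kg (100 μCi/kg) in 0.5% Tween 80 in Labrafil. One rat was euthanized per time point (0.5, 1, 4, 8, 24, 48 h) and the carcass frozen. 40 µm sagittal sections were phosphor-imaged against [14C]glucose standards and results reported as µg eq/g; LLOQ 0.037 µg eq/g.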
# Rattus norvegicus [6] = experiment: Biodistribution in male Sprague-Dawley rat kidney cortex at 5 mg/kg, po administered as single dose measured after 72 hrs
# Procedure, shortened: (§3)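 Fasted male SD rats (225-252 g) each received one oral gavage dose of [14C]apixaban, 5 mg/kg (100 μCi/kg), in 0.5% Tween 80/Labrafil vehicle. One rat was killed per time point, from 0.5 to 168 h. Frozen carcasses were cut into 40 µm sagittal whole-body sections and read by QWBA phosphor imaging against [14C]glucose calibrants. Results are in µg apixaban eq/g; BLQ <0.037 µg eq/g.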
# Liver = experiment: Biodistribution in male Sprague-Dawley rat liver at 5 mg/kg, po administered as single dose measured after 24 hrs
# Procedure, shortened: (§4)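 [14C]apixaban (1.0 mg/mL, 20 μCi/mL) in 0.5% Tween 80 in Labrafil, given by oral gavage at 100 μCi/kg to male rats (225-252 g) fasted overnight through 4 h post-dose. One rat per time point. Carcasses frozen in hexane/dry ice and cut into 40 µm sagittal sections. QWBA read on phosphor plates against [14C]glucose standards, reported as µg eq/g. LLOQ 0.037 µg eq/g.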
# Heart = experiment: Biodistribution in pregnant Sprague-Dawley rat heart at 5 mg/kg, po administered as single dose measured after 24 hrs
# Procedure, shortened: (§5)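 Fasted pregnant SD rats (n=6, 270-319 g) each received one oral gavage dose of [14C]apixaban, 5 mg/kg (100 μCi/kg), in 0.5% Tween 80/Labrafil. One rat was killed at each of 0.5, 1, 4, 8, 24 and 48 h. Carcasses were frozen in hexane/dry ice, cut into 40 µm sagittal sections, exposed to phosphor plates and quantified against [14C]glucose standards as µg eq/g. LLOQ was 0.037 µg eq/g.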
# Rattus norvegicus [7] = experiment: Biodistribution in pregnant Sprague-Dawley rat salivary gland at 5 mg/kg, po administered as single dose measured after 8 hrs
# Adrenal gland = experiment: Biodistribution in pregnant Sprague-Dawley rat adrenal gland at 5 mg/kg, po administered as single dose measured after 4 hrs; procedure, shortened: as §5
# Lung [8] = experiment: Biodistribution in pregnant Sprague-Dawley rat lung at 5 mg/kg, po administered as single dose measured after 48 hrs; procedure, shortened: as §2
# Pancreas = experiment: Biodistribution in female Sprague-Dawley rat pancreas at 5 mg/kg, po administered as single dose measured after 72 hrs; procedure, shortened: as §1
# Thymus [9] = experiment: Biodistribution in pregnant Sprague-Dawley rat thymus at 5 mg/kg, po administered as single dose measured after 48 hrs; procedure, shortened: as §2
# Harderian gland [10] = experiment: Biodistribution in female Sprague-Dawley rat harderian gland at 5 mg/kg, po administered as single dose measured after 1 hr
# Procedure, shortened: (§6)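 [¹⁴C]Apixaban given by oral gavage at 5 mg/kg (100 μCi/kg) in 0.5% Tween 80 in Labrafil (1.0 mg/mL dosing solution) to rats fasted overnight through 4 h post-dose. One rat per time point; carcass frozen in hexane/dry ice. Quantitative whole-body autoradiography used 40 µm sagittal sections and a phosphor imaging plate calibrated with [¹⁴C]glucose standards (0.001–6.5 μCi/g). Read-out in µg eq apixaban/g; LLOQ 0.037 μg eq/g.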
# Harderian gland [11] = experiment: Biodistribution in pregnant Sprague-Dawley rat harderian gland at 5 mg/kg, po administered as single dose measured after 8 hrs
# Rattus norvegicus [12] = experiment: Biodistribution in fetal liver of pregnant Sprague-Dawley rat at 5 mg/kg, po administered as single dose measured after 8 hrs
# Procedure, shortened: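 Pregnant SD rats received a single oral gavage of [14C]apixaban at 5 mg/kg (100 μCi/kg; 1.0 mg/mL, 20 μCi/mL in 0.5% Tween 80/Labrafil) after fasting, one dam per time point. Frozen carcasses were cut into 40 µm sagittal sections and read by phosphor-imaging QWBA against [14C]glucose standards. Fetal tissue radioactivity is reported as µg eq/g, with LLOQ 0.037 µg eq/g.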
# Lung [13] = experiment: Biodistribution in male Sprague-Dawley rat lung at 5 mg/kg, po administered as single dose measured after 4 hrs; procedure, shortened: as §4
# Muscle tissue = experiment: Biodistribution in male Sprague-Dawley rat muscle at 5 mg/kg, po administered as single dose measured after 72 hrs; procedure, shortened: as §3
# Blood = experiment: Biodistribution in male Sprague-Dawley rat blood at 5 mg/kg, po administered as single dose measured after 72 hrs; procedure, shortened: as §3
# Spleen = experiment: Biodistribution in male Sprague-Dawley rat spleen at 5 mg/kg, po administered as single dose measured after 0.5 hrs; procedure, shortened: as §4
# Rattus norvegicus [14] = experiment: Biodistribution in pregnant Sprague-Dawley rat bone marrow at 5 mg/kg, po administered as single dose measured after 1 hr
# Rattus norvegicus [15] = experiment: Biodistribution in male Sprague-Dawley rat pituitary gland at 5 mg/kg, po administered as single dose measured after 8 hrs
# Rattus norvegicus [16] = experiment: Biodistribution in female Sprague-Dawley rat salivary gland at 5 mg/kg, po administered as single dose measured after 4 hrs
# Procedure, shortened: (§7)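 [14C]apixaban (20 μCi/mL in dosing solution) in 0.5% Tween 80 in Labrafil given by oral gavage to fasted female rats, 206-213 g, at 100 μCi/kg. One rat per time point was euthanized and snap-frozen. Sagittal 40 µm whole-body sections were read by QWBA phosphor imaging against [14C]glucose standards. Results are in µg eq apixaban/g, with LLOQ 0.037 μg eq/g.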
# Thymus [17] = experiment: Biodistribution in female Sprague-Dawley rat thymus at 5 mg/kg, po administered as single dose measured after 4 hrs; procedure, shortened: as §6
# Brain = experiment: Biodistribution in pregnant Sprague-Dawley rat brain at 5 mg/kg, po administered as single dose measured after 24 hrs; procedure, shortened: as §5
# Rattus norvegicus [18] = experiment: Biodistribution in female Sprague-Dawley rat pituitary gland at 5 mg/kg, po administered as single dose measured after 8 hrs; procedure, shortened: as §7
structure (smiles),measurement,setting,value
COc1ccc(-n2nc(C(N)=O)c3c2C(=O)N(c2ccc(N4CCCC[14C]4=O)cc2)CC3)cc1,Radiolabel recovery,Rattus norvegicus [1],Not sampled as not visualised in autoradiograph
same,Radiolabel recovery,Rattus norvegicus [2],Not detected assumed BLQ
same,Radiolabel recovery,Rattus norvegicus [3],Not detected assumed BLQ
same,Radiolabel recovery,Rattus norvegicus [4],0.1 ugequiv/g
same,Radiolabel recovery,Thymus [5],Not detected assumed BLQ
same,Radiolabel recovery,Rattus norvegicus [6],Not detected assumed BLQ
same,Radiolabel recovery,Liver,< 0.037 ugequiv/g
same,Radiolabel recovery,Heart,Not detected assumed BLQ
same,Radiolabel recovery,Rattus norvegicus [7],0.08 ugequiv/g
same,Radiolabel recovery,Adrenal gland,2.3 ugequiv/g
same,Radiolabel recovery,Lung [8],Not detected assumed BLQ
same,Radiolabel recovery,Pancreas,Not sampled as not visualised in autoradiograph
same,Radiolabel recovery,Thymus [9],Not detected assumed BLQ
same,Radiolabel recovery,Harderian gland [10],0.64 ugequiv/g
same,Radiolabel recovery,Harderian gland [11],0.19 ugequiv/g
same,Radiolabel recovery,Rattus norvegicus [12],0.06 ugequiv/g
same,Radiolabel recovery,Lung [13],0.64 ugequiv/g
same,Radiolabel recovery,Muscle tissue,Not detected assumed BLQ
same,Radiolabel recovery,Blood,Not sampled as not visualised in autoradiograph
same,Radiolabel recovery,Spleen,0.18 ugequiv/g
same,Radiolabel recovery,Rattus norvegicus [14],0.33 ugequiv/g
same,Radiolabel recovery,Rattus norvegicus [15],0.07 ugequiv/g
same,Radiolabel recovery,Rattus norvegicus [16],0.44 ugequiv/g
same,Radiolabel recovery,Thymus [17],0.3 ugequiv/g
same,Radiolabel recovery,Brain,Not detected assumed BLQ
same,Radiolabel recovery,Rattus norvegicus [18],0.22 ugequiv/g
